In ChEMBL document CHEMBL1123247, “Nucleoside conjugates. 7. Synthesis and antitumor activity of 1-beta-D-arabinofuranosylcytosine conjugates of ether lipids” (J Med Chem, 1986):

Experiments:
[1] = test system: L1210; experiment: Antitumor activity against ip implanted L1210 leukemia in mice expressed as active dose range (1 qd treatment schedule) required to produce increase in life span by >25% was determined; Range is 50-400; type: functional, Mus musculus
Procedure, shortened: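 DBA/2J mice, groups of 6 (23-28 g), were inoculated ip with 1 × 10^6 L1210 cells on day 0. Dosing was ip from 24 h, in 0.9% NaCl with 0.5% Tween-80 (sonicated solution or suspension). Mice were observed daily until death or day 45. Median survival T/C followed NCI protocols, and ILS = (T/C − 1) × 100. Active range means doses giving ILS ≥25%; optimal dose means greatest ILS.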

[2] = test system: L1210; experiment: Antitumor activity was determined against the ic implanted L1210 lymphoid leukemia in mice by percent increase in life span at 300 mg/kg (1 qd treatment schedule) dosage; type: functional, Mus musculus
Procedure, shortened: (§1)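 DBA/2J mice, groups of 6 (26-32 g), got 1 × 10^5 L1210 cells ic on day 0. Dosing was ip starting 24 h later, as a sonicated solution or suspension in 0.9% NaCl with 0.5% Tween-80, over a wide dose range. Mice were followed daily until death. Median survival T/C was taken from survivors per NCI protocols, and ILS = (T/C − 1) × 100. Active range means doses giving ILS ≥25%; optimal dose means greatest ILS.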

[3] = test system: L1210; experiment: Antitumor activity was determined against the ip implanted L1210 leukemia in mice by change in […] at 40 mg/kg (treatment of 1-5qd schedule) dosage; type: functional, Mus musculus; conditions: route intraperitoneal
Procedure, shortened: (§2)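 DBA/2J mice, 6 per group (wt 23-28 g), inoculated ip with 1×10^6 L1210 cells on day 0. Treatment was given ip in 0.9% NaCl with 0.5% Tween-80, starting 24 h later. Weight change was taken on day 8. Mice were observed daily until death or 45 days. Median survival T/C and %ILS = (T/C − 1) × 100 came from survivors per NCI protocols, and 45-day survivors were counted.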

[4] = test system: L1210; experiment: Antitumor activity was determined against the ic implanted L1210 lymphoid leukemia in mice by percent median survival rate (treated/control) at 80 mg/kg (1-5qd treatment schedule) dosage; 22.0/8.0; type: functional, Mus musculus
[5] = test system: P388; experiment: Antitumor activity was determined against the ip implanted P388 leukemia in mice by percent increase in life span at 60 mg/kg (treatment of 1-5qd schedule) dosage; type: functional, Mus musculus; conditions: route intraperitoneal
Procedure, shortened: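 DBA/2J mice, 23-33 g, in groups of 6, were inoculated ip with 1×10^6 P388 cells on day 0. Dosing was ip from 24 h on the stated schedules, in 0.9% NaCl with 0.5% Tween-80 (sonicated solution or suspension). Survival was followed daily until death or 45 days. Median T/C was calculated from survivors per NCI protocols, with ILS = (T/C − 1) × 100.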

[6] = test system: L1210; experiment: Antitumor activity was determined against the ip implanted L1210 leukemia in mice by range in survival days at 80 mg/kg (treatment of 1-5qd schedule) dosage; Range is 21-30; type: functional, Mus musculus; conditions: route intraperitoneal
Procedure, shortened: (§3)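 DBA/2J mice, 23-28 g, in groups of 6, were inoculated ip with 1×10^6 L1210 cells on day 0. Dosing was ip starting 24 h later on the stated daily schedules. Conjugates were given as sonicated solutions and reference prodrugs as suspensions in 0.9% NaCl with 0.5% Tween-80. Mice were observed daily until death or 45 days. Median survival T/C was calculated from survivors per NCI protocols.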

[7] = test system: P388; experiment: Antitumor activity against ip implanted P388 leukemia in mice expressed as active dose range (1 qd treatment schedule) required to produce increase in life span by >25% was determined; Range is 300-500; type: functional, Mus musculus
Procedure, shortened: (§4)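 P388 leukemia: 1 × 10^6 cells were given ip on day 0 to DBA/2J mice, groups of 6 (23-33 g). Treatment was ip from 24 h after inoculation, vehicle 0.9% NaCl with 0.5% Tween-80. Mice were observed daily until death or 45 days. Median survival T/C was calculated from survivors per NCI protocols, and ILS = (T/C − 1) × 100. Active range means doses giving ILS ≥25%; optimal dose means greatest ILS.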

[8] = test system: L1210; experiment: Antitumor activity was determined against the ip implanted L1210 leukemia in mice by change in […] at 80 mg/kg (treatment of 1-5qd schedule) dosage; type: functional, Mus musculus; conditions: route intraperitoneal; procedure, shortened: as §2
[9] = test system: L1210; experiment: Antitumor activity was determined against the ip implanted L1210 leukemia in mice by 45-day survivors in mice at 80 mg/kg (treatment of 1-5qd schedule) dosage; type: functional, Mus musculus; conditions: route intraperitoneal
Procedure, shortened: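 DBA/2J mice in groups of 6 (wt 23-28 g) were inoculated ip with 1×10^6 L1210 cells on day 0. Dosing was ip from 24 h, in 0.9% NaCl with 0.5% Tween-80 (conjugates sonicated), across a range of doses. Mice were observed daily until death or 45 days. Median T/C was computed from survivors per NCI protocols, and ILS = (T/C − 1)×100.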

[10] = test system: L1210; experiment: Antitumor activity was determined against the ip implanted L1210 leukemia in mice by change in […] at 400 mg/kg (treatment of 1-5qd schedule) dosage; type: functional, Mus musculus; conditions: dose 200 mg/kg; route intraperitoneal; in the assay text read “200 mg/kg” for “400 mg/kg”; procedure, shortened: as §2
[11] = test system: Glioblastoma cell line; experiment: Compound was tested for the inhibition of glioblastoma; type: functional, cell-based; conditions: Homo sapiens
Procedure, shortened: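 Human leukemia and solid tumor cells in culture were exposed to compound for 48 h. Viability was scored by trypan blue dye exclusion. IC50 (50% inhibition) was estimated from response curves of three separate experiments.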

[12] = test system: L1210; experiment: Antitumor activity was determined against the ic implanted L1210 lymphoid leukemia in mice by median survival time at 300 mg/kg (treatment of 1-5qd schedule) dosage; 16.0/7.0
[13] = test system: L1210; experiment: Antitumor activity against ic implanted L1210 lymphoid leukemia in mice expressed as active dose range (1-5qd treatment schedule) required to produce increase in life span by >25% was determined; Range is 50-300; type: functional, Mus musculus; procedure, shortened: as §1
[14] = test system: L1210; experiment: Antitumor activity was determined against the ip implanted L1210 leukemia in mice by range in survival days at 400 mg/kg (treatment of 1qd schedule) dosage; Range is 9-11; type: functional, Mus musculus; conditions: route intraperitoneal; procedure, shortened: as §3
[15] = test system: P388; experiment: Antitumor activity against ip implanted P388 leukemia in mice expressed as active dose range (1 qd treatment schedule) required to produce increase in life span by >25% was determined; Range is 100-600; type: functional, Mus musculus; procedure, shortened: as §4
[16] = test system: L1210; experiment: Antitumor activity was determined against the ic implanted L1210 lymphoid leukemia in mice by median survival time at 100 mg/kg (treatment of 1-9qd schedule) dosage; 14/7.0
[17] = test system: L1210; experiment: Antitumor activity was determined against the ip implanted L1210 leukemia in mice by percent median survival rate (treated/control) at 400 mg/kg (treatment of 1qd schedule) dosage; 9.5/8.0; type: functional, Mus musculus; conditions: route intraperitoneal; procedure, shortened: as §3
[18] = test system: P388; experiment: Antitumor activity was determined against the ip implanted P388 leukemia in mice by range in survival days at 500 mg/kg (treatment of 1qd schedule) dosage; Range is 23->45; type: functional, Mus musculus; conditions: route intraperitoneal
[19] = test system: P388; experiment: Antitumor activity was determined against the ip implanted P388 leukemia in mice by percent median survival rate (treated/control) at 500 mg/kg (treatment of 1qd schedule) dosage; >45.0/11.0; type: functional, Mus musculus; conditions: route intraperitoneal

With `CCCCCCCCCCCCCCCC(=O)OC[C@H](COP(=O)(O)OP(=O)(O)OC[C@H]1O[C@@H](n2ccc(N)nc2=O)[C@@H](O)[C@@H]1O)OC(=O)CCCCCCCCCCCCCCC` the Active dose range [1] was 50 mg/kg/day, the ILS [2] was 200 and the Weight change [3] was -1.9 g mouse-1. It also gave a median survival time [4] of 22 days.
In the case of `CCCCCCCCCCCCCCCCOCC(COP(=O)(O)OP(=O)(O)OC[C@H]1O[C@@H](n2ccc(N)nc2=O)[C@@H](O)[C@@H]1O)OC(=O)CCCCCCCCCCCCCCC` (mixture of isomers), the ILS [5] is reported as >309, the Range [6] is reported as 21 and the Active dose range [7] is reported as 300 mg/kg/day. The Weight change [8] was 0.33 g mouse-1 and the Survivors [9] was 0.
For `Nc1ccn([C@@H]2O[C@H](CO)[C@@H](O)[C@@H]2O)c(=O)n1` [CYTARABINE], the Weight change [10] was -2.9 g mouse-1, the IC50 [11] was > 100 µM and the median survival time [12] was 16 days. The Active dose range [13] was 50 mg/kg/day, the Range [14] was 9 and the Active dose range [15] was 100 mg/kg/day. For the same compound, the median survival time [16] was 14 days and the T/C [17] was 9.5%.
With `CCCCCCCCCCCCCCCCCCOCC(COP(=O)(O)OP(=O)(O)OC[C@H]1O[C@@H](n2ccc(N)nc2=O)[C@@H](O)[C@@H]1O)OC(=O)CCCCCCCCCCCCCCC` (mixture of isomers) the Range [18] was 23 and the T/C [19] was >45%.
